Assay results gathered from unrelated publications.
Lines come from different studies, so protocols differ.
Target: Ephrin type-B receptor 3 (EPHB3, Homo sapiens, UniProt P54753)
Sequence (P54753 34-998, as in one of the studies): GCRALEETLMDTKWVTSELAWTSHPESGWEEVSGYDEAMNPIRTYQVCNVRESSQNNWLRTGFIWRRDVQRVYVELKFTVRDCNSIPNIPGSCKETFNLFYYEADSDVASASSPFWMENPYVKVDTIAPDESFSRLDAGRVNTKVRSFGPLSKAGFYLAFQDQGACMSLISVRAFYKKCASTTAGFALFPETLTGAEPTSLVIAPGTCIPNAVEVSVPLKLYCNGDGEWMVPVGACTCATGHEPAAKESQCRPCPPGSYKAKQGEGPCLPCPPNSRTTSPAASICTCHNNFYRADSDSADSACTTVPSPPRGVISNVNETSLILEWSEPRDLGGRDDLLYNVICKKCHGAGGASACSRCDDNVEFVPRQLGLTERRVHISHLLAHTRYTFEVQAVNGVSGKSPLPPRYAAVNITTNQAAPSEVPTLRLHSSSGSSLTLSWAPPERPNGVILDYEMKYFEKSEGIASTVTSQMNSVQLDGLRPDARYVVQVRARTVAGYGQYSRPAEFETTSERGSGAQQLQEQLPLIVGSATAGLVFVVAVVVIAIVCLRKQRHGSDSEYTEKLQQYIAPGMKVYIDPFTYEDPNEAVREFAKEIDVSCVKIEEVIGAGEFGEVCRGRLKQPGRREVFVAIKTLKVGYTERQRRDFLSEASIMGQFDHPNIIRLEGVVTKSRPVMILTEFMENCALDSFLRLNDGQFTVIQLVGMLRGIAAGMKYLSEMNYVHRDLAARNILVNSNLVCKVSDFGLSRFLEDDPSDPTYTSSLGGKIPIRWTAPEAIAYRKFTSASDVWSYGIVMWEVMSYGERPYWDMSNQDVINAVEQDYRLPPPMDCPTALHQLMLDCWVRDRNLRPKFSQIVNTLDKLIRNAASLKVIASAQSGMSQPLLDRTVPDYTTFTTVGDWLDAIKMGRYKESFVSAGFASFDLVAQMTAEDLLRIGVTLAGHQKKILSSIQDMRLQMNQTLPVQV

Cc1ccc(C(=O)NCc2ccsc2)cc1C#Cc1cn(C(C)C)c2ncnc(N)c12  activity vs control (enzyme activity; inhibitor; 1 µM): 100%
O=C(Nc1cnn(-c2csc(C(=O)NC3COC3)c2)c1)Nc1ccccc1Cl  remaining activity (enzyme activity; inhibitor; 5 µM): 95.6%
CCCS(=O)(=O)Nc1ccc(F)c(C(=O)c2c[nH]c3ncc(-c4ccc(Cl)cc4)cc23)c1F  inhibition (enzyme activity; inhibitor; 1 µM): < 10%
O=C1Nc2ccc(Cl)cc2C1=Cc1cc(Cl)c(O)c(Cl)c1  remaining signal (cell-free assay; 0.5 µM): 91%
CC(C)(C)c1nc2c(s1)c1nc(N)ncc1c1ccc(NS(=O)(=O)c3c(F)cccc3F)c(F)c12  remaining activity (enzyme activity; inhibitor; radiometric; 1 µM): 93%
COc1cc(Nc2cnc(C#N)c(O[C@H](C)CN(C)C)n2)ncc1-c1cnn(C)c1  remaining activity (enzyme activity; inhibitor; radiometric; 10 µM): 23%
CNC(=O)c1cc(Oc2ccc(NC(=O)Nc3ccc(Cl)c(C(F)(F)F)c3)cc2)ccn1  inhibition (enzyme activity; inhibitor; 10 µM): 38%
COc1cccc(CNC(=O)c2nc3scc(COCc4ccc(C(=O)O)cc4)c3c(=O)[nH]2)c1  remaining binding (cell-free assay; competition with immobilised ligand; 1 µM): 85.4%
Nc1nc(Nc2ccccc2)sc1C(=O)c1c(F)cccc1F  remaining activity (enzyme activity; inhibitor; 10 µM): 59%
Oc1cccc(-c2nc(N3CCOCC3)c3oc4ncccc4c3n2)c1  remaining activity (enzyme activity; inhibitor; 10 µM): 127%
Cc1ccc(Nc2nccc(N(C)c3ccc4c(C)n(C)nc4c3)n2)cc1S(N)(=O)=O  remaining signal (cell-free assay; 0.5 µM): 71.7%
CS(=O)(=O)N1CCCC(NC(=O)[C@H](CCC2CCCCC2)NC(=O)c2ccc(CNc3ncnc4c3nnn4-c3ccccc3)cc2)C1 (some centres unmarked)  remaining binding (cell-free assay; competition with immobilised ligand; 0.1 µM): 91%
Cn1cncc1C1=CN(c2ncnc3[nH]cnc23)CCS1  inhibition (enzyme activity; inhibitor; radiometric; 2 µM): 20.2%
Cc1cnc(NC2CCOCC2)nc1-n1cnc(C(=O)NC(CN)c2cc(F)cc(Cl)c2)c1 (centres unmarked)  remaining activity (enzyme activity; inhibitor; radiometric; 1 µM): 115%
O=c1nc(-c2ccccn2)sc2ccccc12  remaining binding (cell-free assay; competition with immobilised ligand; 1 µM): 100%
COc1cc2ncnc(Nc3ccc(F)c(Cl)c3)c2cc1OCCCN1CCOCC1  remaining signal (cell-free assay; 0.5 µM): 57.5%
CO[C@@H](C)c1c(Nc2ccc([C@H](N(C)C(=O)C3CCS(=O)(=O)CC3)C(F)(F)F)cc2)cnc2cc(Cl)nn12  remaining binding (cell-free assay; competition with immobilised ligand; 1 µM): 100%
COc1cc2nccc(Oc3ccc(NC(=O)Nc4ccc(F)cc4F)c(F)c3)c2cc1OC  ΔTm (thermal stability; DSF; 10 µM): 5 to 10 °C
CCN(CC)CCNC(=O)c1c(C)[nH]c(/C=C2\C(=O)Nc3ccc(F)cc32)c1C  inhibition (enzyme activity; inhibitor; 0.3 µM): -5%
CN(C)C(=O)Cn1cc(-c2nc(C3(c4ccc(-c5cnc(N)nc5)cc4)CC3)no2)cn1  remaining binding (cell-free assay; competition with immobilised ligand; 1 µM): 95%
Cc1sc(C(=O)NC2COC2)cc1-n1cc(NC(=O)Nc2c(F)cccc2Cl)cn1  remaining activity (enzyme activity; inhibitor; 10 µM): 97.2%
Cn1cc(Cl)c2c(Oc3c(F)cc(Nc4cc(Cl)nc(N)n4)cc3F)ccnc21  remaining binding (cell-free assay; competition with immobilised ligand; 0.1 µM): 100%
Nc1nc(NC2CCCCC2)sc1C(=O)c1ccccc1  remaining activity (enzyme activity; inhibitor; 10 µM): 88%
Clc1ccc(Nc2nnc(Cc3ccncc3)c3ccccc23)cc1  remaining signal (cell-free assay; 0.5 µM): 65.1%
CC/C(=N\NC(=O)NCc1cccc(O)c1)c1ccc(O)c(C)c1O  inhibition (enzyme activity; inhibitor; 0.1 µM): 0.6%
CN(C(=O)c1ccccc1)c1cc(N(C)c2ccc3c(c2)CCc2ccc(C(=O)NCCN4CCOCC4)cc2C3=O)ccc1F  remaining binding (cell-free assay; competition with immobilised ligand; 1 µM): 94%
FC(F)c1nc2ccccc2n1-c1nc(N2CCOCC2)nc(N2CCOCC2)n1  remaining activity (enzyme activity; inhibitor; 10 µM): 113%
CCCOc1ccc([C@@H]2[C@@H](C(=O)O)[C@H](c3ccc4c(c3)OCO4)CN2CC(=O)Nc2c(CC)cccc2CC)cc1  remaining binding (cell-free assay; competition with immobilised ligand; 1 µM): 96%
COc1cc2ncnc(Nc3ccc(Oc4ccccc4)c(C)c3C)c2cc1OC  inhibition (enzyme activity; inhibitor; 1 µM): 2%
